The target of series [1] is T1, Palmitoyltransferase ZDHHC2 (Homo sapiens, UniProt Q9UIJ5).
T1 sequence (Q9UIJ5 whole entry): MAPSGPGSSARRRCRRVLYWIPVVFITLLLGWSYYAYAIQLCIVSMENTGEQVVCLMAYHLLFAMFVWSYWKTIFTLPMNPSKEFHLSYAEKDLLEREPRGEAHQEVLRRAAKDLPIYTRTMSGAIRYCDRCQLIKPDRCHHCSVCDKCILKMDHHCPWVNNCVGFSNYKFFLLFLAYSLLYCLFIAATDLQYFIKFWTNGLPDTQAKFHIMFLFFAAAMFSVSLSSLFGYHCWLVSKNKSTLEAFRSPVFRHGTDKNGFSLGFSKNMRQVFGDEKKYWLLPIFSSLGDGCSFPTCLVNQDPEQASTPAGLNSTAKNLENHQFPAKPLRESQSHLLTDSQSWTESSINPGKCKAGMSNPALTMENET
Kind of series: Inhibition of human myc-His6-tagged zDHHC2 expressed in HEK293T cells using 5-FAM-GTQGCMGLPCVVM-COOH as substrate preincubated for 30 mins followed by substrate addition and measured at 1 min interval for 2 hrs in presence of palmitoyl-CoA by fluorescence polarization assay. For orientation: Fluorescence polarisation rises when a labelled molecule tumbles more slowly, as on binding a larger partner.

The target of series [2] is T2, Palmitoyltransferase ZDHHC20 (Homo sapiens) (UniProt Q5W0Z9).
T2 sequence (whole entry): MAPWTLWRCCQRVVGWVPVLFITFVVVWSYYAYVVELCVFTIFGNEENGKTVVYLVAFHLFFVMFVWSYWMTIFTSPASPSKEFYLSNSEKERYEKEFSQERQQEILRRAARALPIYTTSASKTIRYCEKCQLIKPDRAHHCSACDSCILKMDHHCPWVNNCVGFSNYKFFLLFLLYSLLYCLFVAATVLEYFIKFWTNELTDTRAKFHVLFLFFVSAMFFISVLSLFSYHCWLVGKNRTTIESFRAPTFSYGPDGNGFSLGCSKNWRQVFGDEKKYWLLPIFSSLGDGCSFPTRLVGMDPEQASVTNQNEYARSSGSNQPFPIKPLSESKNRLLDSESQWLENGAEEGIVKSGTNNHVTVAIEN
Put plainly: Inhibition of human myc-His6-tagged zDHHC20 expressed in HEK293T cells at 10 uM using 5-FAM-GTQGCMGLPCVVM-COOH as substrate preincubated for 1 hr followed by substrate addition and measured at 1 min interval for 2 hrs in presence of palmitoyl-CoA by fluorescence polarization assay. To be noted: time 3.0 hrs. The method, boiled down: (§1)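 Purified zDHHC20 run in the acyl-cLIP assay, an earlier adaptation by the same group. Enzyme-mediated acylation of a peptide is read as polarized fluorescence.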

The target in series [3] is T3, Palmitoyltransferase ZDHHC20 (Homo sapiens, UniProt Q5W0Z9).
T3 sequence (Q5W0Z9 whole entry): T2 sequence (whole entry)
Put plainly: Inhibition of human myc-His6-tagged zDHHC20 expressed in HEK293T cells using 5-FAM-GTQGCMGLPCVVM-COOH as substrate preincubated for 1 hr followed by substrate addition and measured at 1 min interval for 2 hrs in presence of palmitoyl-CoA by fluorescence polarization assay. In a few lines: as §1

Series [4] is described as follows: Lipophilicity, log P of compound. In kind it is physicochemical. To be noted: octanol/water.
In series [5] the target is T4, Palmitoyltransferase ZDHHC2 (Homo sapiens) (UniProt Q9UIJ5).
T4 sequence (whole entry): T1 sequence (Q9UIJ5 whole entry)
Put plainly: Inhibition of human myc-His6-tagged zDHHC2 expressed in HEK293T cells at 10 uM using 5-FAM-GTQGCMGLPCVVM-COOH as substrate preincubated for 30 mins followed by substrate addition and measured at 1 min interval for 2 hrs in presence of palmitoyl-CoA by fluorescence polarization assay. Particulars: time 150.0 min.

The target in series [6] is T2, Palmitoyltransferase ZDHHC20 (Homo sapiens). Kind of series: Binding affinity to human myc-His6-tagged zDHHC20 expressed in HEK293T cells at 1 uM measured after 1 hr by TAMRA-azide-labelled in-gel fluorescence analysis. In kind it is cell-based. The method, boiled down: (§2)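 Myc-tagged enzyme overexpressed in HEK293T cells; cells treated with probe at 1 μM for 1 h. Lysates then clicked to TAMRA-azide, proteins resolved by SDS-PAGE and read by in-gel fluorescence. Expression checked by anti-myc Western blot. n = 2.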

Series [7] deals with T4, Palmitoyltransferase ZDHHC2 (Homo sapiens). Kind of series: Binding affinity to human myc-His6-tagged zDHHC2 expressed in HEK293T cells at 1 uM measured after 1 hr by TAMRA-azide-labelled in-gel fluorescence analysis. In kind it is cell-based. In a few lines:
as §2

The source made the active and inactive calls. No cut-off for these calls is given here.

Consider `CCCCCCCCCCCCCCNC(=O)/C=C\C(=O)Oc1ccccc1`, for which the IC50 – broadly, the concentration at which inhibition is half-maximal – in series [1] is 2020 nM. Further, in series [2], the inhibition (usually the change of the read-out against control, counted positive when it falls) stood at 50%.

In the case of `CCCCCCCCCCCCCCN(CC#N)C(=O)/C=C\C(=O)O`, in series [3], the IC50 worked out at 3450 nM.

For the molecule `CCCCCCCCCCCCCCNC(=O)/C=C\C(=O)OCC#N`, the IC50 in series [1] turned out to be 2660 nM; in series [3] it was 2870 nM.

On to `CCCCCCCCCCCCCCNC(=O)/C=C\C(=O)OCc1cn(CCCNC(=O)CCNC(=O)[C@H](O)C(C)(C)CO)nn1`, for which, in series [3], the IC50 turned out to be 9730 nM. Besides, the logP (usually the decadic logarithm of the partition coefficient of the neutral form, usually between octanol and water) in series [4] stood at 3.33.

`CCCCCCCCCCCCCCNC(=O)/C=C\C(=O)OCc1cn(CCOCCOCCOCCO)nn1`: the inhibition result in series [2] was “Active”. For the same molecule, the logP in series [4] was 4.55.

With `CCCCCCCCCCCCCCC(Br)C(=O)O` (centres undefined), the IC50 in series [1] is 2020 nM; in series [3], 5550 nM.

As to `C=CC(=O)N(CC#N)CCOCCCCCCCCCCC`, in series [3], the IC50 was found to be 1970 nM. Besides, the inhibition entry in series [5] is “Active”. In series [4], this molecule showed a log partition coefficient (logP) of 4.1.

Consider `C=CC(=O)NCCCCCCCCCCCCCC`, for which the IC50 came out at 59900 nM in series [1] and 21400 nM in series [3].

On to `C#CCN(CCCCCCCCCCCCCC)C(=O)C=C`, for which the result in series [6] and in series [7] was Active.

For the molecule `C#CCOC(=O)/C=C/C(=O)NCCCCCCCCCCCCCC`, the outcome in series [6] and in series [7] was Active.

On to `C=CC(=O)N(CC#N)CCCCCCCCCCCCCC`, for which the IC50 in series [1] came out at 590 nM; in series [3], 1350 nM. For the same molecule, the inhibition result in series [5] is “Active”. Also, in series [4], the logP came out at 5.48.

As for `C#CCOC(=O)/C=C\C(=O)NCCCCCCCCCCCCCC`, in series [3], the IC50 was found to be 3430 nM. Moreover, the inhibition entry in series [5] is “Active”. In addition, the result in series [6] and in series [7] was Active.

As to `CCCCCCCCCCCCCCNC(=O)/C=C\C(=O)OC`, in series [2], the inhibition result was “Active”.

The values are drawn from ChEMBL document CHEMBL5126648, “Charting the Chemical Space of Acrylamide-Based Inhibitors of zDHHC20” (ACS Med Chem Lett, 2022).
